Measured values: ChEMBL document CHEMBL1250477, “Reverse engineering truncations of an antimicrobial peptide dimer to identify the origins of potency and broad spectrum of action” (J Med Chem, 2010)
Values after ≈ are worked out from the molar mass of the structure shown. Active and inactive are the calls of the source. The calls are words filed in the database; no cut-off is given here.

Experiments:
Escherichia coli [1] = assay: Antibacterial activity against Escherichia coli ML35p after 18 hrs; type: functional
How it was run: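 Broth microdilution, modified MIC method for cationic peptides. Overnight culture diluted in Mueller Hinton broth to 10⁵ CFU/mL; peptide added from 10× stock in 0.2% BSA/0.01% acetic acid. MIC = lowest concentration inhibiting measurable growth. Triplicates, repeated at least twice.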

Staphylococcus aureus [2] = assay: Antibacterial activity against vancomycin/methicillin-resistant Staphylococcus aureus ATCC 700699 after 18 hrs; type: functional; conditions: ATCC 700699, 18 h
How it was run: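 Modified broth microdilution for cationic peptides. Overnight cells were diluted in Mueller Hinton broth to 10⁵ CFU/mL, and peptide was added from a 10× stock in 0.2% BSA/0.01% acetic acid. MIC = lowest concentration inhibiting measurable growth. Triplicates, repeated at least twice.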

Escherichia coli [3] = assay: Drug uptake in Escherichia coli ML35p outer membrane assessed as increase in fluorescence of N-phenylnaphthylamine at 10 uM measured for 10 mins; type: ADME, organism-based; conditions: in vivo
How it was run: (§1)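 NPN uptake: mid-log cells washed and resuspended in 5 mM glucose/5 mM HEPES pH 7.2. Peptide added to 10 μM final, with 10 μM NPN. Fluorescence (ex 350 nm, em 420 nm) monitored for 10 min.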

Escherichia coli [4] = assay: Drug uptake in Escherichia coli ML35p inner membrane assessed as increase in fluorescence of propidium iodide at 10 uM measured for 10 mins; type: ADME, organism-based; conditions: in vivo
How it was run: (§2)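 PI uptake: mid-log cells washed and resuspended in 5 mM glucose/5 mM HEPES pH 7.2. Peptide added to 10 μM final, with 2.7 μM propidium iodide. Fluorescence (ex 535 nm, em 617 nm) followed for 10 min; lag before rise read from trace.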

Escherichia coli [5] = assay: Drug uptake in Escherichia coli ML35p inner membrane assessed as lag time at 10 uM; type: ADME, organism-based; conditions: in vivo; how it was run: as §2
Escherichia coli [6] = assay: Drug uptake in Escherichia coli ML35p inner membrane assessed as time required to permeabilize to inner membrane at 10 uM; type: ADME, organism-based; conditions: in vivo; how it was run: as §2
Escherichia coli [7] = assay: Drug uptake in Escherichia coli ML35p outer membrane assessed as time required to permeabilize to outer membrane at 10 uM; type: ADME, organism-based; conditions: in vivo; how it was run: as §1
Escherichia coli [8] = assay: Induction of morphological changes in Escherichia coli ML35p assessed as thin filamentous phenotype at MIC concentration after 18 hrs using propidium iodide/Syto9 staining by microscopic analysis; type: functional, organism-based
How it was run: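 Incubated overnight (18 h) with peptide at its MIC, 37 °C, 200 rpm. Stained 15 min with PI (2.7 μM) and Syto 9 (6 μM), smeared, heat-fixed and imaged under Syto and PI filters. Untreated cells as control.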

Escherichia coli [9] = assay: Ratio of MBC to MIC for Escherichia coli ML35p; type: functional
How it was run: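 MBC per CLSI: 100 μL from each clear MIC well plated on MH agar in triplicate, 18 h incubation; MBC = lowest concentration preventing growth of 99.9% of bacteria. Ratio taken as MBC/MIC. Two independent experiments in triplicate.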

Escherichia coli [10] = assay: Antibacterial activity against Escherichia coli ML35p assessed as reduction of colony forming units at 4 times MIC concentration after 5 mins; type: functional; design: scale not given: the % may be the effect or the level left
How it was run: (§3)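 Time-kill: overnight culture diluted in MH broth to 10⁵ CFU/mL. 1 mL exposed to peptide at 4× MIC, or water as control, at 37 °C, 200 rpm. At time points, aliquots diluted and plated on MH agar. Colonies counted after 20 h at 37 °C. Time to ~95% kill estimated.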

Escherichia coli [11] = assay: Antibacterial activity against Escherichia coli ML35p assessed as reduction of colony forming units at 4 times MIC concentration after 20 mins; type: functional; design: scale not given: the % may be the effect or the level left; how it was run: as §3
Escherichia coli [12] = assay: Antibacterial activity against Escherichia coli ML35p assessed as reduction of colony forming units at 4 times MIC concentration after 40 mins; type: functional; design: scale not given: the % may be the effect or the level left; how it was run: as §3
Staphylococcus aureus [13] = assay: Ratio of MBC to MIC for vancomycin/methicillin-resistant Staphylococcus aureus ATCC 700699; type: functional
How it was run: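 For MBC, 100 μL from each clear well was plated on MH agar in triplicate and incubated for 18 h. MBC = lowest concentration preventing growth of 99.9% of bacteria. The ratio is MBC divided by MIC. Two independent experiments.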

CC(=O)NCC(=O)N[C@H](CCCCN)C(=O)N/C(=C\c1ccccc1)C(=O)N[C@@H](Cc1c[nH]c2ccccc12)C(=O)N[C@@H](C)C(=O)NCCCC[C@@H](NC(=O)[C@H](C)NC(=O)[C@H](Cc1c[nH]c2ccccc12)NC(=O)/C(=C\c1ccccc1)NC(=O)[C@@H](CCCCN)NC(=O)CNC(C)=O)C(N)=O [PEPTIDE A]
MIC (Escherichia coli [1]): > 100 µM
MIC (Staphylococcus aureus [2]): > 100 µM

CC(=O)NCC(=O)N/C(=C/c1ccccc1)C(=O)N[C@@H](CCCNC(=N)N)C(=O)N[C@@H](CCCCN)C(=O)N/C(=C/c1ccccc1)C(=O)N[C@@H](Cc1c[nH]cn1)C(=O)N[C@@H](CCCCN)C(=O)N/C(=C\c1ccccc1)C(=O)N[C@@H](Cc1c[nH]c2ccccc12)C(=O)N[C@@H](C)C(=O)NCCCC[C@H](NC(=O)[C@H](C)NC(=O)[C@H](Cc1c[nH]c2ccccc12)NC(=O)/C(=C\c1ccccc1)NC(=O)[C@H](CCCCN)NC(=O)[C@H](Cc1c[nH]cn1)NC(=O)/C(=C\c1ccccc1)NC(=O)[C@H](CCCCN)NC(=O)[C@H](CCCNC(=N)N)NC(=O)/C(=C\c1ccccc1)NC(=O)CNC(C)=O)C(N)=O [listing 1 of 2 here]
Drug uptake (Escherichia coli [3]): Active
Drug uptake (Escherichia coli [4]): Active
Time (Escherichia coli [5]): 2.5 min
Time (Escherichia coli [6]): 230 s
Time (Escherichia coli [7]): 150 s

CC(=O)NCC(=O)N[C@@H](Cc1c[nH]cn1)C(=O)N[C@H](CCCCN)C(=O)N/C(=C\c1ccccc1)C(=O)N[C@@H](Cc1c[nH]c2ccccc12)C(=O)N[C@@H](C)C(=O)NCCCC[C@@H](NC(=O)[C@H](C)NC(=O)[C@H](Cc1c[nH]c2ccccc12)NC(=O)/C(=C\c1ccccc1)NC(=O)[C@@H](CCCCN)NC(=O)[C@H](Cc1c[nH]cn1)NC(=O)CNC(C)=O)C(N)=O
MIC (Escherichia coli [1]): > 100 µM
MIC (Staphylococcus aureus [2]): > 100 µM

CC(=O)NCC(=O)N[C@@H](CCCNC(=N)N)C(=O)N[C@H](CCCCN)C(=O)N/C(=C/c1ccccc1)C(=O)N[C@@H](Cc1c[nH]cn1)C(=O)N[C@H](CCCCN)C(=O)N/C(=C\c1ccccc1)C(=O)N[C@@H](Cc1c[nH]c2ccccc12)C(=O)N[C@@H](C)C(=O)NCCCC[C@@H](NC(=O)[C@H](C)NC(=O)[C@H](Cc1c[nH]c2ccccc12)NC(=O)/C(=C\c1ccccc1)NC(=O)[C@@H](CCCCN)NC(=O)[C@H](Cc1c[nH]cn1)NC(=O)/C(=C\c1ccccc1)NC(=O)[C@@H](CCCCN)NC(=O)[C@@H](CCCNC(=N)N)NC(=O)CNC(C)=O)C(N)=O
Activity (Escherichia coli [8]): Active

CC(=O)NCC(=O)N[C@@H](CCCCN)C(=O)N/C(=C/c1ccccc1)C(=O)N[C@@H](Cc1c[nH]cn1)C(=O)N[C@@H](CCCCN)C(=O)N/C(=C\c1ccccc1)C(=O)N[C@@H](Cc1c[nH]c2ccccc12)C(=O)N[C@@H](C)C(=O)NCCCC[C@H](NC(=O)[C@H](C)NC(=O)[C@H](Cc1c[nH]c2ccccc12)NC(=O)/C(=C\c1ccccc1)NC(=O)[C@H](CCCCN)NC(=O)[C@H](Cc1c[nH]cn1)NC(=O)/C(=C\c1ccccc1)NC(=O)[C@H](CCCCN)NC(=O)CNC(C)=O)C(N)=O [listing 1 of 2 here]
Drug uptake (Escherichia coli [3]): Active
Drug uptake (Escherichia coli [4]): Not Active

CC(=O)NCC(=O)N[C@@H](CCCNC(=N)N)C(=O)N[C@@H](CCCCN)C(=O)N/C(=C/c1ccccc1)C(=O)N[C@@H](Cc1c[nH]cn1)C(=O)N[C@@H](CCCCN)C(=O)N/C(=C\c1ccccc1)C(=O)N[C@@H](Cc1c[nH]c2ccccc12)C(=O)N[C@@H](C)C(=O)NCCCC[C@H](NC(=O)[C@H](C)NC(=O)[C@H](Cc1c[nH]c2ccccc12)NC(=O)/C(=C\c1ccccc1)NC(=O)[C@H](CCCCN)NC(=O)[C@H](Cc1c[nH]cn1)NC(=O)/C(=C\c1ccccc1)NC(=O)[C@H](CCCCN)NC(=O)[C@H](CCCNC(=N)N)NC(=O)CNC(C)=O)C(N)=O [listing 1 of 2 here]
MBC (Escherichia coli [1]): 10 µM (≈ 25.4 µg/mL)
MIC (Escherichia coli [1]): 5 µM (≈ 12.7 µg/mL)
MIC (Staphylococcus aureus [2]): > 100 µM
Ratio (Escherichia coli [9]): 2
Activity (Escherichia coli [10]): 50%
Activity (Escherichia coli [11]): 95%

CC(=O)NCC(=O)N[C@@H](CCCCN)C(=O)N/C(=C/c1ccccc1)C(=O)N[C@@H](Cc1c[nH]cn1)C(=O)N[C@@H](CCCCN)C(=O)N/C(=C\c1ccccc1)C(=O)N[C@@H](Cc1c[nH]c2ccccc12)C(=O)N[C@@H](C)C(=O)NCCCC[C@H](NC(=O)[C@H](C)NC(=O)[C@H](Cc1c[nH]c2ccccc12)NC(=O)/C(=C\c1ccccc1)NC(=O)[C@H](CCCCN)NC(=O)[C@H](Cc1c[nH]cn1)NC(=O)/C(=C\c1ccccc1)NC(=O)[C@H](CCCCN)NC(=O)CNC(C)=O)C(N)=O [listing 2 of 2 here]
MBC (Escherichia coli [1]): 15 µM (≈ 33.4 µg/mL)
MIC (Escherichia coli [1]): 10 µM (≈ 22.3 µg/mL)
MIC (Staphylococcus aureus [2]): > 100 µM
Ratio (Escherichia coli [9]): 1.5
Activity (Escherichia coli [10]): 50%
Activity (Escherichia coli [12]): 95%

CC(=O)NCC(=O)N/C(=C/c1ccccc1)C(=O)N[C@@H](CCCNC(=N)N)C(=O)N[C@H](CCCCN)C(=O)N/C(=C/c1ccccc1)C(=O)N[C@@H](Cc1c[nH]cn1)C(=O)N[C@H](CCCCN)C(=O)N/C(=C\c1ccccc1)C(=O)N[C@@H](Cc1c[nH]c2ccccc12)C(=O)N[C@@H](C)C(=O)NCCCC[C@@H](NC(=O)[C@H](C)NC(=O)[C@H](Cc1c[nH]c2ccccc12)NC(=O)/C(=C\c1ccccc1)NC(=O)[C@@H](CCCCN)NC(=O)[C@H](Cc1c[nH]cn1)NC(=O)/C(=C\c1ccccc1)NC(=O)[C@@H](CCCCN)NC(=O)[C@@H](CCCNC(=N)N)NC(=O)/C(=C\c1ccccc1)NC(=O)CNC(C)=O)C(N)=O
Activity (Escherichia coli [8]): Active

CC(=O)NCC(=O)N[C@@H](CCCNC(=N)N)C(=O)N[C@@H](CCCCN)C(=O)N/C(=C/c1ccccc1)C(=O)N[C@@H](Cc1c[nH]cn1)C(=O)N[C@@H](CCCCN)C(=O)N/C(=C\c1ccccc1)C(=O)N[C@@H](Cc1c[nH]c2ccccc12)C(=O)N[C@@H](C)C(=O)NCCCC[C@H](NC(=O)[C@H](C)NC(=O)[C@H](Cc1c[nH]c2ccccc12)NC(=O)/C(=C\c1ccccc1)NC(=O)[C@H](CCCCN)NC(=O)[C@H](Cc1c[nH]cn1)NC(=O)/C(=C\c1ccccc1)NC(=O)[C@H](CCCCN)NC(=O)[C@H](CCCNC(=N)N)NC(=O)CNC(C)=O)C(N)=O [listing 2 of 2 here]
Drug uptake (Escherichia coli [3]): Active
Drug uptake (Escherichia coli [4]): Not Active

CC(=O)NCC(=O)N[C@H](CCCCN)C(=O)N/C(=C/c1ccccc1)C(=O)N[C@@H](Cc1c[nH]cn1)C(=O)N[C@H](CCCCN)C(=O)N/C(=C\c1ccccc1)C(=O)N[C@@H](Cc1c[nH]c2ccccc12)C(=O)N[C@@H](C)C(=O)NCCCC[C@@H](NC(=O)[C@H](C)NC(=O)[C@H](Cc1c[nH]c2ccccc12)NC(=O)/C(=C\c1ccccc1)NC(=O)[C@@H](CCCCN)NC(=O)[C@H](Cc1c[nH]cn1)NC(=O)/C(=C\c1ccccc1)NC(=O)[C@@H](CCCCN)NC(=O)CNC(C)=O)C(N)=O
Activity (Escherichia coli [8]): Active

CC(=O)NCC(=O)N/C(=C/c1ccccc1)C(=O)N[C@@H](CCCNC(=N)N)C(=O)N[C@@H](CCCCN)C(=O)N/C(=C/c1ccccc1)C(=O)N[C@@H](Cc1c[nH]cn1)C(=O)N[C@@H](CCCCN)C(=O)N/C(=C\c1ccccc1)C(=O)N[C@@H](Cc1c[nH]c2ccccc12)C(=O)N[C@@H](C)C(=O)NCCCC[C@H](NC(=O)[C@H](C)NC(=O)[C@H](Cc1c[nH]c2ccccc12)NC(=O)/C(=C\c1ccccc1)NC(=O)[C@H](CCCCN)NC(=O)[C@H](Cc1c[nH]cn1)NC(=O)/C(=C\c1ccccc1)NC(=O)[C@H](CCCCN)NC(=O)[C@H](CCCNC(=N)N)NC(=O)/C(=C\c1ccccc1)NC(=O)CNC(C)=O)C(N)=O [listing 2 of 2 here]
MBC (Escherichia coli [1]): 5 µM (≈ 14.1 µg/mL)
MIC (Escherichia coli [1]): 2.5 µM (≈ 7.07 µg/mL)
MBC (Staphylococcus aureus [2]): 7.5 µM (≈ 21.2 µg/mL)
MIC (Staphylococcus aureus [2]): 5 µM (≈ 14.1 µg/mL)
Ratio (Escherichia coli [9]): 2
Ratio (Staphylococcus aureus [13]): 1.5
Activity (Escherichia coli [10]): 96%
